# Source: PubChem
# Most compounds without a hit are left out; they make up all but 6.4% or so of the library.
# WT yeast gro inh = growth inhibition of WT yeast, mitochondrial fusion screen; inhibition, % at 10 µM; mitochondrial fusion phenotypic screen, WT strain; AID 1362; 190,000 tested, 2.1% active; in the data active = inhibition above about 58%; tested in S. cerevisiae
# Tb MetRS inh = blocks T. brucei methionyl-tRNA synthetase activity. AID 624268. purified T. brucei MetRS, ATP depletion, Kinase-Glo luminescence. 360,000 tested, 0.4% active. inhibition, % at 11.9 µM;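 active = inhibition above a per-plate cutoff of the control wells' mean inhibition plus 3 SD, cut at about 5.5% in these data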;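 note: 0% = DMSO wells median and 100% = median of wells with control inhibitor compound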
#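 Assay system: T. brucei methionyl-tRNA synthetase, purified | Medium: HEPES buffer with MgCl2, KCl, DTT, spermine, BSA, pyrophosphatase | Compound: 11.9 µM single point | Incubation: 15 min enzyme-compound preincubation, 2 h reaction, 10 min detection, 25 °C | Measured by: Kinase-Glo luciferase luminescence reporting remaining unconsumed ATP | Measure: % inhibition normalized to control-well medians | Replication: Singlicate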
# GRIN3A LBD mod = modulates the human NR3A ligand-binding domain; 340,000 tested, 2.5% active; NR3A LBD differential scanning fluorimetry, Tm shift; 0% = protein alone, 100% = glycine-bound protein; Tm shift relative to glycine control, % at 25 µM;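 active = melting temperature shift of at least 10% of the positive control shift, at one fixed dose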
# MPTP inh = permeability transition pore inhibition; isolated mouse mitochondria, Ca2+ swelling absorbance, 30 min; inhibition, % at 10 µM; 360,000 tested, 1.4% active; AID 602449;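 active = inhibition of 50% or more, scaled per plate between neutral and stimulator controls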;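 note: 0% = DMSO wells given calcium and 100% = 1 mM EGTA wells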
# EBV gp42 inh = blocks Epstein-Barr virus glycoprotein 42 binding; 220,000 tested, 0.42% active; Q1HVG2; AID 1085; Fluorescence polarization binding assay, mP read-out; inhibition, % (tested at 21.74 µM); in the data active = inhibition above about 50%
# Target sequence (Q1HVG2 whole entry, looked up): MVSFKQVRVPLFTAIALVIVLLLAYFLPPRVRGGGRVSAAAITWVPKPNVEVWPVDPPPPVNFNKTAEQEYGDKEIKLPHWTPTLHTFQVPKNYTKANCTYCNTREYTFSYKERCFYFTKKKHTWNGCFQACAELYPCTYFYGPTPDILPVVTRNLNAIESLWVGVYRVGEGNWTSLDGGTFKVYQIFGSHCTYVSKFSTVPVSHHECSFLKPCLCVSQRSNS
# CHOP inh = blocks CHOP induction under ER stress | inhibition, % at 10 µM | CHO-K1 CHOP-promoter luciferase, tunicamycin-induced, 15-18 h | AID 2732 | 220,000 tested, 3.8% active;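 active = compounds that reduced the stress-induced luciferase reporter signal by more than about 70% of percent inhibition, limit read from the data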;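 note: 0% = tunicamycin plus vehicle and 100% = wells without tunicamycin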
# Rh123 counter = mitochondrial membrane potential, counter-screen | 5,000 tested, 78% active | isolated mitochondria, Rhodamine 123 fluorescence | inhibition, % at 10 µM | AID 624504 | shares compounds with MPTP inh; in the data active = inhibition above about 22%;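 note: 0% = DMSO vehicle and 100% = positive control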
# MPTP swell DR = MPTP inhibition, dose response swelling confirmation. IC50, µM. shares compounds with MPTP inh. 780 tested, 58% active. isolated mitochondria swelling, absorbance; in the data active = IC50 below about 20 µM
# MPTP counter DR = MPTP inhibitor counter-screen activity, dose response. AID 651564. isolated mitochondria counterscreen, fluorescence read-out. shares compounds with MPTP inh. IC50, µM. 780 tested, 49% active; in the data active = IC50 below about 80 µM
# * marks the source's active call; other numbers are inactive results; x = no result given.
SMILES,WT yeast gro inh,Tb MetRS inh,GRIN3A LBD mod,MPTP inh,EBV gp42 inh,CHOP inh,Rh123 counter,others
Cc1ccc(NC(=S)NNC(=O)c2cccc([N+](=O)[O-])c2)cc1Cl,x,0,12*,79*,-5,11,65*,
O=C(OCc1ccccc1)N(CCCCN(CCCNCc1ccccc1)C(=O)OCc1ccccc1)CCCNCc1ccccc1,x,0,0,64*,x,x,-6,
CCN1/C(=C/C=C/c2sc3ccccc3[n+]2CC)Sc2ccccc21,x,-2,-3,136*,x,x,84*,
O=C(Oc1ccc2ccc(OC(=O)N3CCCCCC3)cc2c1)N1CCCCCC1,22,0,-3,69*,-2,69,81*,
CC(C)(C)NS(=O)(=O)c1cc(C(=O)Nc2sccc2C#N)ccc1Cl,5,0,2,75*,-22,9,57*,
N=c1c2c(-c3ccccc3)c(-c3ccccc3)n(Cc3ccco3)c2ncn1CCO,-13,0,-2,81*,-13,-19,-3,
CCc1nc2sc3c(c2c(=O)o1)CCCC3,-10,0,1,-6,-6,27,x,
O=C(Cc1cccs1)NCc1cccc(Br)c1,x,3,1,0,x,x,x,
CCCCCCCCCc1nc2sc3c(c2c(=O)n1NC(=O)c1ccccc1[N+](=O)[O-])CC(C)(C)OC3,71*,0,20*,87*,-6,25,63*,
CC1(C)CC(NC(=O)c2cccc(S(=O)(=O)N(Cc3ccccc3)c3ccccc3)c2)CC(C)(C)N1,x,0,-1,83*,x,x,-17,MPTP swell DR=9.5*;MPTP counter DR=>80
O=[N+]([O-])c1cc(C(F)(F)F)cc([N+](=O)[O-])c1NCCNC(=S)Nc1cccc(F)c1,x,4,17*,90*,-3,12,78*,
COc1ccc(/C=N/N2CCN(C)CC2)cc1O,5,0,1,-1,10,10,x,
O=C(O)CCC(=O)c1cccc2ccccc12,-8,0,0,-1,-6,11,x,
COc1ccccc1OCCSc1nc2ccc([N+](=O)[O-])cc2s1,-6,-1,1,76*,-22,3,87*,
FC(F)Sc1ccc(NC(=S)NC2CCCCC2)cc1,41,0,15*,101*,1,95*,79*,
CC1(C)CC(=O)C(=Cc2cn(CCC#N)nc2-c2ccc(F)cc2)C(=O)C1,8,-1,-1,63*,2,-36,41*,
CC(C)Cc1nnc(NC(=O)c2cc(-c3ccncc3)nc3ccccc23)s1,x,0,-5,2,-22,1,x,
Cc1ccc(C(=O)N(CC(=O)Nc2ccc(Cl)c(Cl)c2)Cc2ccco2)cc1,-11,1,6,53*,-1,58,71*,
CCCCCn1c(=O)[nH]c2cc(C(=O)NCc3ccc4c(c3)OCO4)ccc2c1=O,1,1,-4,2,-3,57,x,
Fc1ccc(-n2c(-c3ccc4ccccc4n3)n[nH]c2=S)cc1,-3,0,1,-1,-7,-21,x,
O=C(Nc1ccc(Cl)c(C(F)(F)F)c1)c1ccco1,72*,0,-4,81*,-19,57,74*,
O=C(Nc1cccc(F)c1)c1c(O)c2ccccc2[nH]c1=O,x,-1,3,0,x,x,x,
COc1ccc(N2CCN(C(=O)c3ccc4c(c3)NC(=O)C(CSCc3ccccc3F)N4)CC2)cc1 (stereo not drawn),x,0,x,-1,x,x,x,
COc1cccc(COc2cc3ccccc3nc2C)c1,14,-1,2,97*,-8,61,94*,
Cc1[nH]nc(-c2ccc(OCc3cnn(-c4ccccc4)c3)cc2O)c1Oc1ccccc1F,-6,-1,6,3,-5,-1,x,
SMILES,WT yeast gro inh,Tb MetRS inh,GRIN3A LBD mod,MPTP inh,EBV gp42 inh,CHOP inh,Rh123 counter,others
CN(C)S(=O)(=O)c1cccc(NC(=S)N/N=C/C2CC=CCC2)c1 (stereo not drawn),3,-1,-2,-1,-12,-9,x,
c1csc(CNc2nc(NCC3CCCCC3)c3sccc3n2)c1,x,0,x,51*,x,x,91*,
Cn1nc(C(C)(C)C)cc1C(=O)NCc1ccc2c(c1)OCO2,x,-1,0,101*,x,x,105*,
C[C@@H]1C[C@H]2[C@@H]3C[C@H](F)C4=CC(=O)C=C[C@]4(C)[C@@]3(Cl)[C@@H](O)C[C@]2(C)[C@H]1C(=O)COC(=O)C(C)(C)C,x,0,-2,0,x,x,x,
CN1CCN(c2ccc(S(=O)(=O)N3CCCCC3)cc2NC(=O)c2ccc3ccccc3c2)CC1,12,-1,-4,67*,-15,25,-15,MPTP swell DR=14*;MPTP counter DR=>80
Cc1ccc(-c2nn[nH]n2)cc1Cl,x,2,-1,2,-7,-6,x,
CCCn1c(SCC(=O)Nc2ccc(OC)cc2[N+](=O)[O-])n[nH]c1=O,-17,0,1,1,0,-2,x,
CCc1cc2c3c(c1)C(C)CC(C)(C)N3C(=O)/C2=C1\SC(=O)NC1=O (stereo not drawn),x,-1,1,55*,3,7,47*,
CCn1c(SCC(=O)NC(C)(C)C)nc(O)cc1=O,3,0,0,-1,-5,3,x,
CC(C)NS(=O)(=O)c1ccc(OCC(=O)N2CCN(c3ccccc3)CC2)cc1,6,0,-3,-2,0,-8,x,
CC(C)COC(=O)NCCOC(=O)Nc1cccc(Cl)c1,9,0,-1,102*,-21,56,100*,
O=C(CCN1CCc2ccccc2C(c2ccccc2)C1)c1ccc2c(c1)OCCO2 (stereo not drawn),0,-1,1,83*,-22,-36,-5,
Cc1cc(C)c2oc(C(=O)Nc3ccc(S(=O)(=O)N4CCC(C)CC4)cc3)cc(=O)c2c1,13,-1,0,60*,5,42,-8,MPTP swell DR=>100;MPTP counter DR=>80
Cc1nc2ccccc2cc1OCc1ccccc1,7,0,1,92*,1,55,100*,
Cc1ccc(COC(=O)CCc2nc3ccccc3c(=O)[nH]2)cc1,8,1,0,1,-15,0,x,
CN(C)S(=O)(=O)c1cccc(CSCc2cccc(S(=O)(=O)N(C)C)c2)c1,x,0,-1,79*,x,x,88*,
O=C(NNC(=S)NC1CCCCC1)c1sc2ccccc2c1Cl,8,-1,4,88*,5,17,79*,
O=C(Nc1ccc(S(=O)(=O)N2CCCC2)cc1)c1cnccn1,-11,0,-1,-1,9,9,x,
COc1ccc(NC(=O)CSc2nc(-c3ccco3)nc3cc(=O)[nH]n23)cc1Cl,x,0,0,1,x,x,x,
Cc1conc1NC(c1cccs1)c1ccc2cccnc2c1O (stereo not drawn),-23,x,x,x,-19,x,x,
